SMILES strings stand for the structures. Out of some 2,400 compounds screened, about 1,200 (50%) were called active. So high a share suggests a set chosen from earlier hits. These entries were drawn from the full list. Values without a mark were called inactive.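 How the source made its calls: active means activation above the run cutoff, the mean activation over all tested wells plus 3 SD (cut at about 12% in these data); inactive means the rest.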

The values below come from PubChem BioAssay AID651787 (The Scripps Research Institute Molecular Screening Center, 2012).

The assay in a line: calcium rise in parental Ga16 cells – cell-based, fluorescence, CHO-Ga16 parental line, counter-screen for hTAAR1 agonist project (AID 651787). As to conditions: Fluo-8 calcium fluorescence, at 3 µM, active compounds read high, normalized to maximal ATP response, DMSO zero. A digest of the protocol: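 Assay system: Gα16-overexpressing parental CHO cells; read-out basis: percent activation from max/basal fluorescence ratio; schedule: 17-24 h seeding, dye 75 min 37 °C, 30 min RT; control set: DMSO (0%) and EC100 ATP (100%); signal: kinetic Fluo-8 calcium fluorescence, ex 470-495/em 515-575 nm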
(The purpose of a counterscreen is to sort out artefacts and off-target activity.)
With `c1ccc2c(c1)C(=NC1CCCCC1)NC2=NC1CCCCC1`, the activation is 59.9% (active). In the case of `C#CCOc1ccc(/C=C2/C(=O)NN(c3ccccc3)C2=O)cc1OC` it was 45.9% (active); in that of `O=C(CNC(=O)c1ccccc1F)OCC(=O)c1c[nH]c2ccccc12`, 2.13%; in that of `Oc1ccc2ccc3cccc[n+]3c2c1`, 126% (active).

For the compound `O=C(O)C1C2C=CC(O2)C1C(=O)NCCc1cccc(Cl)c1` (stereo not given), the activation was 2.07%.

`Cc1onc(-c2ccccc2)c1C(=O)NNC(=S)NC(=O)c1ccc(F)cc1`: the activation is 105% (active). In the case of `CCCCC(=O)NNC(=S)NC(=O)C(c1ccccc1)c1ccccc1` it was 119% (active); in that of `COC(=O)c1[nH]c2cccc(C)c2c1NC(=O)CN1CCCc2ccccc21`, 11.5%; in that of `COCCCn1c(Cc2csc(Nc3cccc(Cl)c3)n2)nnc1SCC(=O)OC1CCCCC1`, 3.91%. In the case of `O=C(CSc1nc(-c2ccco2)cc(C(F)(F)F)n1)NCc1cccs1` it was 0.35%.

With `CN(C)CCCN(C(=O)c1ccc(S(=O)(=O)N2CCCc3ccccc32)cc1)c1nc2ccc(F)cc2s1`, the activation was 37.7% (active).

On to `c1ccc2c(c1)OCC(CNc1ncnc3nc[nH]c13)O2` (stereo not given), for which the activation is 170% (active).

Turning to `NC(c1ccccc1)c1csc(NC(=O)Nc2cccc(C(F)(F)F)c2)n1` (stereo not given), the activation is 37% (active). For the compound `O=C(/C=C/[C@H]1O[C@@H](n2cnc3c(NC(=O)c4ccccc4)ncnc32)[C@H](O)[C@@H]1O)NCc1ccccc1`, the activation was 0.21%.

With `S=C(Nc1ccc(Br)cc1)NC1CCN(Cc2ccccc2)CC1`, the activation was 22.9% (active).

As to `CCc1ccc(-c2nn(-c3ccccc3)cc2CSC(=N)N)cc1`, the activation is 26.4% (active). `CCOc1ccc(Br)cc1CSC(=N)N`: the activation is 9.07%. For the compound `CCCc1ccc(OCC(=O)NNC(=S)NC(=O)c2ccco2)cc1`, the activation was 64.1% (active). In the case of `O=Cc1c(NCCc2cccc(F)c2)c2ccccc2[nH]c1=O` it was 2.77%; in that of `CC(Oc1ccc2ccccc2c1)C(=O)NNC(=S)NC(=O)c1ccco1` (stereo not given), 75.1% (active); in that of `O=C(Nc1cccc(NC(=O)c2ccc(Br)cc2)c1)c1ccccc1`, 5.7%. In the case of `CCCCOc1ccc(CSC(=N)N)cc1[N+](=O)[O-]` it was 22.3% (active); in that of `CC(=O)Oc1ccc(Cn2c(C)c(C(=O)NCc3ccc(C#N)cc3)sc2=O)cc1`, 66.2% (active).

Turning to `COc1cccc(-c2cnc(OC(C)(C)C)nc2OC(C)(C)C)c1`, the activation is 14.5% (active).

With `Cc1ccccc1NC(=S)NC(=O)Cc1ccc(Cl)cc1`, the activation was 41.1% (active). As for `Cc1ccc(S(=O)(=O)N(CC(=O)N2CCc3ccccc3C2)c2cccc(Cl)c2)cc1`, the activation is -0.38%. Consider `NC(=O)C1=C[C@H](c2csc3ccccc23)C[C@H](OCc2ccc(CO)cc2)O1`, for which the activation is 33.4% (active).

For `Cc1ccn2c(=O)c(C(=O)NCCC3=CCCCC3)c(O)nc2c1`, the activation is 4.2%.

Turning to `OC(CNCCc1ccc(Cl)cc1Cl)COc1ccccc1` (stereo not given), the activation is 17.8% (active). Turning to `S=C(NCCCc1cnc[nH]1)NCCCN(Cc1ccc(Cl)c(Cl)c1)c1ccc(Br)cn1`, the activation was 26.5% (active). In the case of `O=C(NNC(=S)NC(=O)c1cn(-c2ccccc2)nc1-c1ccccc1)c1ccncc1` it was 79.1% (active); in that of `O=C1C=C(c2ccc(Cl)cc2)C(=O)N1Nc1ccccc1`, 46% (active); in that of `N#Cc1ccc(OCCCN2CCC(C(O)(c3ccccc3)c3ccccc3)CC2)c(F)c1`, 21.1% (active). As to `Nc1cccc2c1C(=O)N(Cc1nnc(-c3ccccc3Br)o1)C2=O`, the activation was 60.4% (active).

On to `COc1ccc(C(N)c2csc(NC(=O)Nc3cccc(C(F)(F)F)c3)n2)cc1` (stereo not given), for which the activation was 22.4% (active). In the case of `O=C(Nc1ccc(Cl)cc1)N1CCc2[nH]c3ccccc3c2C1` it was 1.95%; in that of `COc1ccc(OC)c(C(c2nnnn2C(C)(C)C)N2CCc3ccccc3C2)c1` (stereo not given), -0.7%; in that of `O=C(Nc1ccncc1)Nc1ccc(F)cc1`, 4.69%. `CCCSc1nc2c(c(=O)n(C)c(=O)n2C)n1Cc1ccc(C)cc1`: the activation is 34.2% (active). In the case of `O=C(NCCc1ccccc1)C(=O)NCC1OCCN1S(=O)(=O)c1cccs1` (stereo not given) it was 1.98%.

Turning to `Cc1ccccc1-c1nc(CS(=O)(=O)CC(=O)N2CCc3ccccc3C2)c(C)o1`, the activation was 5.05%. On to `O=C(COC(=O)Cc1ccccc1F)NCCc1ccccc1`, for which the activation was 0.47%. In the case of `Fc1ccc(NC(=S)N2CCc3[nH]c4ccccc4c3C2)cc1` it was 11.5% (active); in that of `CCCCc1c(-c2ccc(Cl)cc2)ncn1CCc1ccccc1OC`, 16.1% (active); in that of `O=C(NCCc1ccccc1)/C(=C\c1ccc([N+](=O)[O-])cc1)NC(=O)c1ccccc1`, 2.11%. With `COc1ccc(C(=O)NNC(=S)NC(=O)c2ccccc2)cc1`, the activation is 94.4% (active). `Nc1c(NCCc2ccccc2)c2ccccc2oc1=O`: the activation is 6.54%. As to `CCCCCCCCCCOC(=O)Cn1c(COc2ccc(C)cc2)[n+](C)c2ccccc21`, the activation was 76.5% (active). In the case of `CCN(CC)c1ccc2oc(=O)c(C)nc2c1` it was 43.7% (active); in that of `CCCCCc1c(Cc2ccccc2)ncn1CCc1ccccc1OC`, 17% (active); in that of `CC(=O)Nc1ccccc1Sc1ccc2c3c(cccc13)C(=O)N(c1ccc(C)cc1)C2=O`, 0.61%. As for `Cc1ccc(NC(=O)CCN2CCc3ccccc3C2)cc1`, the activation was 10.8%. Turning to `NC(Cc1ccccc1)c1csc(Nc2cc(Oc3ccccc3)ncn2)n1` (stereo not given), the activation was 39% (active). In the case of `CC(Oc1ccc(Cl)cc1)C(=O)OCC(=O)Nc1ncc(Cl)cc1Cl` (stereo not given) it was 14.9% (active); in that of `COc1cc(OC)c(-n2cc(-c3ccc(Cl)cc3)[nH]c2=O)cc1Cl`, 74.4% (active).

As for `c1ccc(-c2csc(N3CCc4ccccc4C3)n2)cc1`, the activation is 0.58%. In the case of `COc1ccc2c(c1)OC(O)(C(F)(F)C(F)F)CC2=O` (stereo not given) it was 27.7% (active). In the case of `CC(C)(C)CC(=O)Nc1nc(C(N)Cc2ccc(C(F)(F)F)cc2)cs1` (stereo not given) it was 79.7% (active). Consider `Cc1cc(=O)oc2c(C)c(OCC(=O)NCCN3CCOCC3)ccc12`, for which the activation is 4.41%. In the case of `O=c1cnnc(Nc2ccccc2)[nH]1` it was 4.92%. In the case of `COc1ccc(C(=O)CN2C(=O)NC(C)(c3ccc(C)cc3)C2=O)cc1OC` (stereo not given) it was 20.1% (active); in that of `Cc1cc2nc3c(=O)[nH]c(=O)nc-3n(C[C@H](O)[C@H](O)[C@H](O)CO)c2cc1C`, 138% (active); in that of `O=C(CCCN=C1NS(=O)(=O)c2ccccc21)OCC(=O)c1ccc(F)c(F)c1`, 51.3% (active). In the case of `COc1ccc(OC)c(NC(=S)N2CCc3ccccc3C2)c1` it was 0.03%; in that of `CCOC(=O)Cc1csc(NC(=O)Nc2ccccc2)n1`, 10.9%.

As for `Cc1ccc(Sc2cc(N3CCOCC3)nc(-c3ccccc3)n2)cc1`, the activation is 4.27%. In the case of `O=C(Nc1ccc(F)cc1)Nc1nnc([C@H]2C[C@H](O)[C@@H](CO)O2)s1` it was 4.42%. For `COc1ccc(C(=O)NC(=S)NNC(=O)CCc2ccccc2)cc1`, the activation is 87.2% (active). Turning to `CCCCCc1c(-c2ccc(OC)c(OC)c2)ncn1CCc1ccccc1OC`, the activation is 17.4% (active). In the case of `c1ccc(CCN2CN=C(Nc3nc4ccccc4o3)NC2)cc1`, the activation is 0.14%.

On to `CCCCCc1c(-c2cccc(Br)c2)ncn1CCc1ccccc1OC`, for which the activation is 10.8%. In the case of `CN(C)c1ccc(/C=C2\NC(=S)N(Cc3ccccc3)C2=O)cc1` it was 67.4% (active); in that of `O=C(Cc1ccc(Cl)cc1)NC(=S)Nc1ccccc1O`, 103% (active). In the case of `Cn1c(=O)c(=O)n(C)c2cc(S(=O)(=O)NCCc3ccccc3)ccc21` it was 0.95%; in that of `CCCCc1c(-c2ccc(Br)cc2)ncn1CCc1ccccc1OC`, 13.2% (active); in that of `C[C@H](NC(=O)c1ccccc1)C(=O)OCC(=O)c1c[nH]c2ccccc12`, 0%. As to `Cc1c(CNCCc2ccccc2)c(C(=O)O)c(C)n1-c1ccccc1`, the activation was 1.76%.

Consider `CCCCCC(=O)NC(=S)NNC(=O)c1ccc([N+](=O)[O-])cc1`, for which the activation was 91.4% (active). In the case of `O=[N+]([O-])c1cc(S(=O)(=O)NCCc2ccccn2)ccc1Cl` it was 2.99%; in that of `Nc1nonc1-n1nnc(C(=O)N/N=C/c2ccc(Cl)cc2)c1-c1ccc2c(c1)OCO2`, 92.4% (active). In the case of `CCc1ccccc1S(=O)(=O)Cc1ccc(C(=O)NCCc2ccccc2)o1` it was 5.88%; in that of `O=C(N[C@H](C(=O)N1CCC[C@H]1C(=O)NCCc1ccccc1Cl)c1ccccc1)c1ccccc1`, 1.78%; in that of `COc1ccc(NC(=O)C(=O)NCC(c2ccco2)N2CCc3ccccc3C2)cc1` (stereo not given), 0.06%.

With `O=C(c1noc2c1CCCC2)N1CCc2ccccc2C1`, the activation is 3.31%. On to `CCCn1c(O)c(CN2CCCC(C)C2)c(C)c(C#N)c1=O` (stereo not given), for which the activation is 4.14%. In the case of `COc1ccc2cc(-c3[nH]ncc3CNCCn3nc(C)cc3C)ccc2c1` it was 0.78%; in that of `CC(NC(=O)c1cc(-c2ccccc2)on1)c1ccccc1` (stereo not given), 37.5% (active).

As to `c1ccc(C2CNCc3c2ccc2ccccc32)cc1` (stereo not given), the activation was 25.6% (active). In the case of `CN(C)CCCN(C(=O)c1ccc(S(=O)(=O)N2CCCCCC2)cc1)c1nc2ccc(Br)cc2s1` it was 36.2% (active). In the case of `Nc1c(C(=O)c2cccs2)sc2nsc(SCCN3CCCCC3)c12` it was 72.3% (active); in that of `CCC(C(=O)Nc1ccc(C(C)C)cc1)c1ccccc1` (stereo not given), 75.1% (active).

For `CCC(c1nnnn1Cc1ccco1)N(CCc1ccccc1)Cc1cc2cccc(C)c2[nH]c1=O` (stereo not given), the activation is 8.41%. For `CCCc1cc(C(=O)Nc2ccc(C(=O)OC)cc2)cs1`, the activation was 4.88%. In the case of `O=C1CCCN2N=C(SCC(=O)Nc3ccc(Br)cc3)SC2=N1` it was 8.82%. As to `CCCOc1ccc(-c2c(C(=O)N/N=C/c3ccco3)nnn2-c2nonc2N)cc1`, the activation is 39.5% (active).
